Source: PubChem
H69AR growth 86K = growth inhibitors of human H69AR lung tumor cells; H69AR lung tumor viability, ATP luminescence, 72 h; active compounds read low; viability, % at 10 µM; 85,000 compounds, 6% hits; AID 598;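 active means viability at or below 40%; inactive means viability above 40%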;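 further: multidrug resistant small cell line overexpressing MRP-1 efflux transporter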
Jurkat tox 60K = cytotoxicity toward Jurkat cells. inhibition, % at 4 µM. 56,000 compounds, 1.2% hits. Jurkat E6.1 viability, ATP luminescence, 48 h. AID 463;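 active means inhibition above the mean inhibition of all tested compounds plus 3 SD, cut at about 28% in these data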
Fibroblast inh = blocks proliferation of human lung fibroblasts. LL 47 human lung fibroblast viability, ATP luminescence; active compounds read low. viability, % at 10 µM. 85,000 compounds, 1.1% hits;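 active means viability at or below 50% in the single dose screen; inactive means viability above 50%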;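 further: compound exposure lasted 72 h before the ATP readout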
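Test system: LL 47 human lung fibroblasts / Quantity: 1,150 cells in each well / Medium: IMEM growth medium with 15% fetal bovine serum / Incubation: 72 h compound exposure at 37 °C after overnight plating / Detection: CellTiter-Glo luminescence measuring cellular ATP / Read-out: % viability versus median cells-only luminescence / Benchmarks: cell-only wells, no compound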
HUVEC inhibit = human endothelial cell proliferation inhibition | 86,000 compounds, 1.1% hits | viability, % at 10 µM (by protocol) | HUVEC proliferation, CellTiter-Glo luminescence, 72 h; active compounds read low;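 active means viability at or below 30%; inactive means viability above 30%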
Numbers stand for hits; . = inactive; / = no result given. Rows were chosen to be rich in hits. Some 6.6% of all compounds tested hit in one or more screens of this group.

SMILES | H69AR growth 86K | Jurkat tox 60K | Fibroblast inh | HUVEC inhibit
Clc1ccc(Cn2ncc3c(NCc4ccccc4)ncnc32)cc1 | 22 | / | . | .
CS(=O)(=O)Cc1nc2ccccc2oc1=O | 22 | . | . | .
CCC(C)C(=O)Nc1cc(C(=O)OC)cc(C(=O)OC)c1 (centres undefined) | . | . | . | .
CC(=O)Nc1sc2c(c1CN1CCN(C)CC1)CCCC2 | . | / | . | .
COc1ccc(N2CC(O)=C(c3n(C)c4ccccc4[n+]3C)C2=N)cc1 | . | / | . | .
COc1ccc(S(=O)(=O)N2CC3C4C=CC(C4)C3C2)cc1 (centres undefined) | . | . | . | .
CCc1ccc(-c2nc(CN3CCC(C(=O)NCc4ccccc4OC)CC3)c(C)o2)cc1 | 18 | . | . | .
Cc1ccc(/C=c2\s/c(=C(/C#N)C(=O)N3CCCC3)n(Cc3ccco3)c2=O)s1 | 37 | . | . | .
COc1ccc2[nH]c(=O)c(CN(C3CCCCC3)C(c3nnnn3Cc3ccco3)C(C)C)cc2c1 (centres undefined) | . | . | 39 | .
Cc1ccc2cc(CN(CCN3CCCC3)C(=O)Nc3ccccc3)c(=O)[nH]c2c1C | . | . | . | .
CN1CCN(CCCN2c3ccccc3Sc3ccc(C(F)(F)F)cc32)CC1 | 0.6 | / | . | 2.4
FC(F)(F)c1ccc(CN2CCCCCC2)cc1 | . | / | . | .
Cc1ccc2oc(C(=O)Nc3c(C)n(C)n(-c4ccccc4)c3=O)c(C)c2c1 | . | . | . | .
O=C(NC1CCCCC1)Sc1ccc(Cl)cc1 | 36 | . | . | .
CCCCN(Cc1ccco1)C(=O)c1cc2c(=O)[nH]c3ccc(C)cc3c2s1 | 28.3 | / | . | 4.4
Cc1ccc(CN2CCN(CC3CC4C=CC3C4)CC2)cc1 (centres undefined) | . | / | . | .
CN(C)c1ncnc2c1ncn2C1OC(CO)C(O)C1O (centres undefined) | 6.8 | / | 41 | 15
COCCCn1c2nc3ccccc3nc2c2c(=O)n(Cc3ccccc3Cl)cnc21 | 3.2 | . | . | 27
c1ccc2oc(CCc3nc4ccccc4o3)nc2c1 | . | . | . | .
COc1cccc(-c2cc(C(=O)Nc3cc(OC)c(OC)c(OC)c3)no2)c1 | 16.9 | 67.0 | . | .
c1ccc(Cn2ncc3c(NCc4ccco4)ncnc32)cc1 | . | . | . | .
CC12CN3CC(C)(CN(C1)C31C(=O)N(Cc3ccccc3)c3ccccc31)C2=O (centres undefined) | . | . | . | .
O=C(NC1CCCCC1)C(c1ccco1)N(Cc1cccnc1)C(=O)C1COc2ccccc2O1 (centres undefined) | . | . | . | .
CC(=O)N1CCC(N(CCCOC(C)C)C(=O)Nc2ccc(Cl)cc2)CC1 | . | . | . | .
CCN1CCN(C(C)C(=O)Nc2c(C)n(C)n(-c3ccccc3)c2=O)CC1 (centres undefined) | . | / | . | .
SMILES | H69AR growth 86K | Jurkat tox 60K | Fibroblast inh | HUVEC inhibit
Cn1c(C(=O)NCCCN2CCCCCC2)cc2c(=O)n(C)c3ccccc3c21 | . | . | . | .
COc1cccc(-n2nc(-c3ccnn3-c3ccc(C)cc3)c(=O)n(C)c2=O)c1 | . | / | . | .
Cc1cc(C)n(-c2nc3ccccc3c(=O)n2OCC(=O)Nc2c(C)cccc2C)n1 | . | . | . | .
CN1CC=C2C(C#N)=C(N)C(C#N)(C#N)C(c3cccc(Cl)c3Cl)C2C1 (centres undefined) | 15.2 | . | . | .
Cc1ccc2ccc(C(Nc3ccccn3)c3ccccc3)c(O)c2n1 (centres undefined) | 28 | / | . | .
CC(NC(=O)c1ccc(NS(C)(=O)=O)cc1)c1ccccc1 (centres undefined) | . | . | . | .
O=C(COC(=O)c1ccco1)Nc1ccc2c(c1)OCO2 | . | . | . | .
C(=C\c1ccccc1)/CSc1nnc(-c2cccnc2)o1 | / | . | / | /
O=C(CCN1C(=O)c2ccccc2C1=O)N1CCC(c2ccccc2)C1 (centres undefined) | . | . | . | .
CCN1C(=O)/C(=c2\o/c(=C3\C=Cc4ccccc4N3CC)c(=O)n2CC)SC1=S | . | . | . | .
CCOc1ccc(-c2[nH]ncc2Oc2ccccc2OCC)c(O)c1 | 12 | . | . | .
CCN1CCN(CC(=O)Nc2cccc(C)c2)C(=O)C1=O | . | . | . | .
CC(C)n1c(SCC(=O)N2c3ccccc3CCc3ccccc32)nc2c1c(=O)n(C)c(=O)n2C | 20 | / | . | .
O=C(COC(=O)c1c2c(nc3ccccc13)CCCC2)Nc1ccc2c(c1)OCO2 | 36 | / | . | .
COc1cc2c(cc1OC)C(=S)NC(C)(C)C2 | . | / | . | .
O=C(C1CC1)N1CCN(C(c2ccccc2)c2ccccc2)CC1 | . | / | . | .
O=C(CCc1c[nH]c2ccccc12)NC1CC1 | . | / | . | .
Cc1cnc(C(=O)Nc2nccs2)cn1 | . | / | . | .
CCC(Oc1ccccc1)C(=O)Nc1ccccn1 (centres undefined) | / | . | / | /
CC(=O)Nc1ccc(C(=O)n2cnc3cc(C)c(C)cc32)cc1 | . | / | . | .
CCOc1cc2[nH]c(=S)n(CCCOC)c(=O)c2cc1OCC | . | / | . | .
CCOc1ccc2nc(NS(=O)(=O)c3ccc(NC(C)=O)cc3)sc2c1 | . | . | . | .
COc1ccc(C2CC(=O)c3cnc(NC(=O)c4ccccc4)nc3C2)c(OC)c1 (centres undefined) | 27.0 | . | . | .
O=C(Nc1ccc(Oc2ccccc2)cc1)C1CCCN(c2ncccn2)C1 (centres undefined) | 40 | . | . | .
O=c1c(F)cn(C2CCCO2)c(=O)n1Cc1c(Cl)cccc1Cl (centres undefined) | 28 | / | . | .
SMILES | H69AR growth 86K | Jurkat tox 60K | Fibroblast inh | HUVEC inhibit
CCn1c(SCC(=O)Nc2nc(-c3ccc(C)cc3)cs2)nnc1-c1ccccc1O | 29 | . | . | .
COc1ccc(C)cc1NS(=O)(=O)c1ccc(Br)s1 | 22 | / | . | .
CCOc1ccc2nc(NC(=O)CS(=O)(=O)c3ccc(C)cc3)sc2c1 | 2.2 | / | . | .
CCn1cnc2scc(-c3ccccc3)c2c1=O | . | . | . | .
CC(C)C(=O)N(c1ccc2oc(=O)sc2c1)S(=O)(=O)c1cccs1 | / | . | . | .
CC(C)c1nc(SCC(=O)NCc2ccccc2)n[nH]1 | . | . | . | .
O=C(CCn1c(=O)c2ccccc2n(CC(=O)NC2CCCC2)c1=O)NCc1ccco1 | . | / | . | .
O=C(Cn1nnc(-c2ccccc2NC(=O)c2ccco2)n1)NC1CCCCC1 | . | . | . | .
CCN1c2ccccc2NC2N=C(OC)C(c3ccccc3)C21 (centres undefined) | 1.4 | . | 7.0 | 2.1
O=C1CCCc2oc3ccc(O)cc3c21 | . | / | . | .
N#Cc1nc(-c2cccc3ccccc23)oc1NCCN1CCCCC1 | 13 | / | . | 5.1
CCC1(C)Cc2c(sc3nc(NN)n(C)c(=O)c23)CO1 (centres undefined) | 12 | / | . | .
CCOC(=O)N1CCC(NC(=O)c2ccc3c(c2)N(Cc2ccc(C)cc2)CCS3)CC1 | 38 | / | . | .
CCOc1ccc(-c2n[nH]c(C)c2Oc2ccc(OC)cc2)c(O)c1 | . | . | . | .
N#Cc1cc2c(nc1SCC(=O)Nc1sc3c(c1C#N)CCC3)CCCC2 | 7.2 | / | . | .
COC(=O)C1=C(C)N(c2ccc(F)c(Cl)c2)C(=O)C1 | . | . | . | .
CCCCOC(=O)Nc1cc(OC)c(Cl)cc1OC | . | . | . | .
